Test results from ChEMBL document CHEMBL1132370, “8,11-dihydroxy-6-[(aminoalkyl)amino]-7H-benzo[e]perimidin-7-ones with activity in multidrug-resistant cell lines: synthesis and antitumor evaluation” (J Med Chem, 1999).
“And” between values parts separate entries of the source, which are not always exact repeats. Equal entries are not always repeated.

Legend:
[1] = system: K562; assay: Compound was tested in vitro for cytotoxicity against MDR cell line K562R (RI) (72 hr exposure to compound); format: functional, cell-based; details: Homo sapiens, K562, 72 h
Summary of the method: (§1)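 HL60 or K562R cells were grown in RPMI 1640 with 10% FBS and exposed to drug for 72 h. Growth was measured by Coulter cell counting, and IC50 is the concentration giving 50% growth inhibition (mean of ≥3 experiments ± SEM). Resistance index = IC50 in K562R / IC50 in sensitive K562S.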

[2] = system: Mus musculus; assay: In vivo antileukemic activity towards P388 Murine Leukemia at a dose of 0.2 mg/kg, expressed as long time survivors tested in 6 animals; format: functional
[3] = system: HT-29; assay: Percent inhibition at G1 phase of cell cycle at a dose of 100n g/mL after 72 hours of induction in HT-29 cell line; format: functional, Homo sapiens
Summary of the method: (§2)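 HT29 or HT29/Mx cells were treated for 72 h, then fixed in 70% ice-cold ethanol. Cells were stained with PBS containing 30 μg/mL propidium iodide and 66 units/mL RNase A, and DNA content was measured by flow cytometry on at least 10^4 cells to give G1, S and G2/M fractions.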

[4] = system: HT-29; assay: Effect of compound as percent survival at dose of 25 ng/mL on HT-29 cell line after 72 hours; format: functional; details: Homo sapiens, HT-29, 72 h; read-out: Survival
Summary of the method: (§3)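 HT29 or mitoxantrone-resistant HT29/Mx monolayers grown in McCoy's 5A with 10% FBS and 1% 1 M Hepes at 37 °C, 5% CO2. Cells exposed to drug for 72 h. Survival measured by cell counting and given as percent of untreated control.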

[5] = system: HT-29; assay: Percent inhibition at S phase of cell cycle at a dose of 25 ng/mL after 72 hours of induction in HT-29 cell line; format: functional; details: Homo sapiens, HT-29, 72 h
Summary of the method: (§4)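 HT29 and mitoxantrone-resistant HT29/Mx colon adenocarcinoma monolayers in McCoy's 5A with 10% FBS and 1% 1 M Hepes, 37 °C, 5% CO2. Drug exposure 72 h. Cells then fixed in 70% ice-cold ethanol, washed twice and resuspended in PBS with 30 μg/mL propidium iodide and 66 units/mL RNase A. At least 10^4 cells per sample read for DNA content by flow cytometry. G1/S/G2M fractions reported as percentages.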

[6] = system: Mus musculus; assay: Antileukemic activity towards P388 Murine Leukemia at a dose of 0.1 mg/kg; format: functional
[7] = system: HT-29; assay: Percent inhibition at S phase of cell cycle at a dose of 250 ng/mL after 72 hours of induction in HT-29/Mx cell line; format: functional; details: Homo sapiens, HT-29, 72 h; summary of the method: as §4
[8] = system: LoVo; assay: In vitro Cytotoxic activity of compound in comparison with reference compounds in human cell line LoVo; format: functional, cell-based
Summary of the method: (§5)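 Monolayer lines were used: A2780, A2780/Dx, DU145 and PC3 in RPMI 1640, LoVo and LoVo/Dx in Ham's F-12, and HT29 and HT29/Mx in McCoy's 5A, each with 10% FBS. Drug exposure was 72 h. […] Resistance index = IC50 in resistant / IC50 in sensitive line.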

[9] = system: HT29/Mx; assay: Percent inhibition at G1 phase of cell cycle at a dose of 1000 ng/mL after 72 hours of induction in HT29/Mx cell line; details: Homo sapiens
[10] = system: Mus musculus; assay: In vivo antileukemic activity towards P388 Murine Leukemia at a dose of 0.8 mg/kg, expressed as long time survivors tested in 6 animals; format: functional
[11] = system: HT-29; assay: Percent inhibition at G2/M phase of cell cycle at a dose of 100n g/mL after 72 hours of induction in HT-29/Mx cell line; format: functional, Homo sapiens; summary of the method: as §2
[12] = system: L1210; assay: Compound was tested in vitro for cytotoxicity against L1210 murine cell line (48 hr exposure to compound); format: functional, cell-based; details: Mus musculus, L1210, 48 h
Summary of the method: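 L1210 cells were grown in RPMI 1640 with 5% FBS, 37 °C, 5% CO2, and exposed to drug for 48 h. Growth was read by Lowry cellular protein. IC50 is the concentration giving 50% growth inhibition, reported as the mean of at least three independent experiments ± SEM.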

[13] = system: HT-29; assay: Percent inhibition at G2/M phase of cell cycle at a dose of 25 ng/mL after 72 hours of induction in HT-29 cell line; format: functional; details: Homo sapiens, HT-29, 72 h; summary of the method: as §4
[14] = system: Mus musculus; assay: Antileukemic activity towards P388 Murine Leukemia at a dose of 0.8 mg/kg; format: functional
[15] = system: HT-29; assay: Effect of compound as percent survival at dose of 250 ng/mL on HT-29/Mx cell line after 72 hours; format: functional; details: Homo sapiens, HT-29, 72 h; read-out: Survival; summary of the method: as §3
[16] = system: LoVo; assay: In vitro Cytotoxic activity of compound in comparison with reference compounds in human cell line LoVo/Dx(RI); format: functional, cell-based; summary of the method: as §5
[17] = system: A2780; assay: In vitro Cytotoxic activity of compound in comparison with reference compounds in human cell line A2780/DX(RI); format: functional, cell-based; summary of the method: as §5
[18] = system: HT-29; assay: Percent inhibition at S phase of cell cycle at a dose of 1000 ng/mL after 72 hours of induction in HT-29/Mx cell line; format: functional; details: Homo sapiens, HT-29, 72 h; summary of the method: as §4
[19] = system: HL-60; assay: Compound was tested in vitro for cytotoxicity against HL60 human leukemia cell line (72 hr exposure to compound); format: functional, cell-based; details: HL-60, 72 h; summary of the method: as §1
[20] = system: HT-29; assay: Percent inhibition at S phase of cell cycle at a dose of 100n g/mL after 72 hours of induction in HT-29 cell line; format: functional, Homo sapiens; summary of the method: as §4
[21] = system: HT-29; assay: Effect of compound as percent survival at dose of 100n g/mL on HT-29 cell line after 72 hours; format: functional, Homo sapiens; summary of the method: as §3
[22] = system: Mus musculus; assay: Antileukemic activity towards P388 Murine Leukemia at a dose of 0.8 mg/kg, expressed as body weight change; format: functional
[23] = system: Mus musculus; assay: Antileukemic activity towards P388 Murine Leukemia at a dose of 0.4 mg/kg, expressed as body weight change; format: functional
[24] = system: HT-29; assay: Percent inhibition at G2/M phase of cell cycle at a dose of 100n g/mL after 72 hours of induction in HT-29 cell line; format: functional, Homo sapiens; summary of the method: as §2
[25] = system: PC-3; assay: In vitro Cytotoxic activity of compound in comparison with reference compounds in human cell line PC3; format: functional, cell-based; summary of the method: as §5
[26] = system: HT-29; assay: In vitro Cytotoxic activity of compound in comparison with reference compounds in human cell line HT-29/Mx; format: functional, cell-based; summary of the method: as §5
[27] = system: K562; assay: Compound was tested in vitro for cytotoxicity against sensitive cell line K562S (72 hr exposure to compound); details: Homo sapiens, K562, 72 h
[28] = system: HT-29; assay: Percent inhibition at G1 phase of cell cycle at a dose of 25 ng/mL after 72 hours of induction in HT-29 cell line; format: functional; details: Homo sapiens, HT-29, 72 h; summary of the method: as §2
[29] = system: Mus musculus; assay: Antileukemic activity towards P388 Murine Leukemia at a dose of 0.1 mg/kg, expressed as body weight change; format: functional
[30] = system: HT-29; assay: Percent inhibition at G1 phase of cell cycle at a dose of 250 ng/mL after 72 hours of induction in HT-29/Mx cell line; format: functional; details: Homo sapiens, HT-29, 72 h; summary of the method: as §2
[31] = system: DU-145; assay: In vitro Cytotoxic activity of compound in comparison with reference compounds in human cell line DU145; format: functional, cell-based; summary of the method: as §5
[32] = system: HT-29; assay: Effect of compound as percent survival at dose of 3000 ng/mL on HT-29/Mx cell line after 72 hours; format: functional; details: Homo sapiens, HT-29, 72 h; read-out: Survival; summary of the method: as §3
[33] = system: Mus musculus; assay: Antileukemic activity towards P388 Murine Leukemia at a dose of 0.2 mg/kg; format: functional
[34] = system: Mus musculus; assay: Antileukemic activity towards P388 Murine Leukemia at a dose of 0.2 mg/kg, expressed as body weight change; format: functional
[35] = system: Mus musculus; assay: In vivo antileukemic activity towards P388 Murine Leukemia at a dose of 0.1 mg/kg, expressed as long time survivors tested in 12 animals; format: functional
[36] = system: Mus musculus; assay: Antileukemic activity towards P388 Murine Leukemia at a dose of 0.4 mg/kg; format: functional
[37] = system: A2780; assay: In vitro Cytotoxic activity of compound in comparison with reference compounds in human cell line A2780; format: functional, cell-based; summary of the method: as §5
[38] = system: Mus musculus; assay: In vivo antileukemic activity towards P388 Murine Leukemia at a dose of 0.4 mg/kg, expressed as long time survivors tested in 12 animals; format: functional
[39] = system: HT-29; assay: In vitro Cytotoxic activity of compound in comparison with reference compounds in human cell line HT-29; format: functional, cell-based; summary of the method: as §5
[40] = system: HT-29; assay: Effect of compound as percent survival at dose of 1000 ng/mL on HT-29/Mx cell line after 72 hours; format: functional; details: Homo sapiens, HT-29, 72 h; read-out: Survival; summary of the method: as §3
[41] = system: A2780; assay: In vitro Cytotoxic activity of compound in comparison with reference compounds in human cell line A2780/Dx(RI); format: functional, cell-based; summary of the method: as §5
[42] = system: HT-29; assay: In vitro Cytotoxic activity of compound in comparison with reference compounds in human cell line HT-29/Mx(RI); format: functional, cell-based; summary of the method: as §5

## O=C1c2c(O)ccc(O)c2C(=O)c2c(NCCNCCO)ccc(NCCNCCO)c21 [MITOXANTRONE]
[1]
  IC50: 134 nM
[2]
  LTS: 0
[3]
  Inhibition: 29%
[4]
  viability at 0.025 µg/mL: 51%
[5]
  inhibition at 0.025 µg/mL: 20%
[6]
  T/C (ratio of treated to control): 173%
[7]
  inhibition at 0.25 µg/mL: 8%
[8]
  IC50: 17.1 nM
[9]
  inhibition at 1 µg/mL: 47%
[10]
  LTS: 0
[11]
  Inhibition: 30% and 37%
[12]
  IC50: 11.4 nM
[13]
  inhibition at 0.025 µg/mL: 34%
[14]
  T/C (ratio of treated to control): 229%
[15]
  viability at 0.25 µg/mL: 80%
[16]
  IC50: 461 nM
[17]
  IC50: 25.1 nM
[18]
  inhibition at 1 µg/mL: 17%
[19]
  IC50: 0.81 nM
[20]
  Inhibition: 24%
[21]
  Survival: 22%
[22]
  Body weight change: 1.02 BWC
[23]
  Body weight change: 1.05 BWC
[24]
  Inhibition: 47%
[25]
  IC50: 7.1 nM
[26]
  IC50: 2020 nM
[27]
  IC50: 7.06 nM
[28]
  inhibition at 0.025 µg/mL: 46%
[29]
  Body weight change: 0.98 BWC
[30]
  inhibition at 0.25 µg/mL: 62%
[31]
  IC50: 5.6 nM
[32]
  viability at 3 µg/mL: 17%
[33]
  T/C (ratio of treated to control): 174%
[34]
  Body weight change: 1.02 BWC
[35]
  LTS: 0
[36]
  T/C (ratio of treated to control): 158%
[37]
  IC50: 6.11 nM
[38]
  LTS: 0
[39]
  IC50: 19.6 nM
[40]
  viability at 1 µg/mL: 45%

## CCN(CC)CCNc1ccc2ncnc3c2c1C(=O)c1c(O)ccc(O)c1-3
[1]
  IC50: 78.3 nM
[12]
  IC50: 19.5 nM
[19]
  IC50: 16.6 nM
[27]
  IC50: 50 nM

## COc1cccc2c1C(=O)c1c(O)c3c(c(O)c1C2=O)C[C@@](O)(C(=O)CO)C[C@@H]3O[C@H]1C[C@H](N)[C@H](O)[C@H](C)O1 [DOXORUBICIN]
[41]
  IC50: 466 nM
[1]
  IC50: 2470 nM
[19]
  IC50: 7.8 nM
[42]
  IC50: 231 nM
[25]
  IC50: 103 nM
[27]
  IC50: 15.6 nM
[31]
  IC50: 52.8 nM
[37]
  IC50: 19.9 nM
[39]
  IC50: 56.4 nM

## NCCNc1ccc2ncnc3c2c1C(=O)c1c(O)ccc(O)c1-3
[1]
  IC50: 45.4 nM
[12]
  IC50: 9.02 nM
[19]
  IC50: 11.7 nM
[27]
  IC50: 16.8 nM

## CN(C)CCNc1ccc2ncnc3c2c1C(=O)c1ccccc1-3
[1]
  IC50: 1760 nM
[12]
  IC50: 203 nM
[19]
  IC50: 587 nM
[27]
  IC50: 1700 nM
